Molecules are shown by their SMILES. Values after ≈ are worked out from the molar mass of the structure shown.

Common to all, as to type: functional
Experiment [1] concerns Mycobacterium tuberculosis. Nature of the experiment: Growth inhibition of Mycobacterium tuberculosis H37Rv ATCC 27294 after 5 to 8 days by microplate alamar blue assay. (In general: Resazurin is reduced to fluorescent resorufin, in cell work by metabolically active cells.)
Experiment [2] has as its system Mycobacterium tuberculosis. Nature of the experiment: Antimycobacterial activity against Mycobacterium tuberculosis H37Rv ATCC 27294 after 5 to 8 days by microplate alamar blue assay.
Experiment [3] relates to Mycobacterium tuberculosis. Kind of experiment: Antimycobacterial activity against Mycobacterium tuberculosis. The essentials: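 Radiometric BACTEC 460 assay in 7H12 broth (BACTEC-12B, 4 mL) with M. tuberculosis H37Rv ATCC 27294. Inoculum came from 7H9/glycerol/0.05% Tween 80 cultures at OD550 0.45–0.55, diluted to reach GI 999 in five days. Compounds were from 1 mg/mL DMSO stocks, with DMSO controls. GI was read daily at 37 °C, 5–8 days. % inhibition = [1 − (GI test/GI control)] × 100. MIC was set against a 1:100 diluted control.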

Where [4] appears, read: Mycobacterium tuberculosis, H37Rv ATCC 27294.

In the case of `CC(=O)c1c(C)[nH]c(C(=O)N/N=C/c2cccc([N+](=O)[O-])c2)c1C`, the “growth inhibition (GI)” value in experiment [1] is given as 18%. In addition, in experiment [2] (setting [4]), the MIC99 (commonly an inhibitory concentration at the 99% level, which refers to growth in some studies and to a panel of isolates in others) is less than 6.25 mg/L.

On to `O=C1Oc2ccc3ccccc3c2C(=O)/C1=N/Nc1ccc(Cl)cc1`, for which, in experiment [1], the “growth inhibition (GI)” value was found to be 88%. Besides, the MIC99 in experiment [2] (setting [4]) was less than 6.25 mg/L. In the same order, the values of `O=C1Nc2c(cccc2[N+](=O)[O-])C(=O)/C1=N/Nc1cccc(Cl)c1` are 82% and less than 6.25 mg/L. In the same order, the values of `O=C1Oc2ccc(-c3ccccc3)cc2C(=O)/C1=N/Nc1cccc(F)c1Cl` are 19% and less than 6.25 mg/L. For `O=C1Nc2c(cccc2[N+](=O)[O-])C(=O)/C1=N/Nc1ccc(Cl)cc1`, in that order: 61% and less than 6.25 mg/L. In the case of `O=C1Nc2c(cccc2[N+](=O)[O-])C(=O)/C1=N/Nc1ccc(Cl)c(Cl)c1`, the “growth inhibition (GI)” value in experiment [1] is given as 79%. Besides, the MIC99 in experiment [2] (setting [4]) was less than 6.25 mg/L. `O=C1Nc2ccccc2C(=O)/C1=N/Nc1ccccc1`: the “growth inhibition (GI)” value in experiment [1] was found to be 97%. For the same molecule, the MIC99 in experiment [2] (setting [4]) was less than 6.25 mg/L.

With `O=C1Nc2c(ccc(Cl)c2Cl)C(=O)/C1=N/Nc1ccccc1`, in experiment [1], the “growth inhibition (GI)” value is 85%. In experiment [2] (setting [4]), this molecule yielded an MIC99 of less than 6.25 mg/L. In the same order, the values of `Cc1c(Cl)cccc1N/N=C1\C(=O)Nc2cc([N+](=O)[O-])ccc2C1=O` are 98% and less than 6.25 mg/L. As to `CC(=O)c1c(C)[nH]c(C(=O)N/N=C/c2ccc(N(C)C)cc2)c1C`, the “growth inhibition (GI)” value in experiment [1] was found to be 18%. Also, the MIC99 in experiment [2] (setting [4]) was less than 6.25 mg/L. For `O=C1Nc2c(cccc2[N+](=O)[O-])C(=O)/C1=N/Nc1ccccc1[N+](=O)[O-]`, in that order: 80% and less than 6.25 mg/L. For `O=C1Nc2cc([N+](=O)[O-])ccc2C(=O)/C1=N/Nc1ccc(Cl)c(F)c1`, in that order: 70% and less than 6.25 mg/L. Take `CCCc1cc(=O)oc2c3c(c4c(c12)OC(C)(C)C=C4)O[C@H](C)[C@@H](C)[C@@H]3O` [CALANOLIDE A]: in experiment [3], it took 3.13 mg/L (≈ 8.45 µM) to inhibit growth (MIC).

In the case of `CO[C@H]1/C=C/O[C@@]2(C)Oc3c(C)c(O)c4c(O)c(c(/C=N/N5CCN(C)CC5)c(O)c4c3C2=O)NC(=O)/C(C)=C\C=C\[C@H](C)[C@H](O)[C@@H](C)[C@@H](O)[C@@H](C)[C@H](OC(C)=O)[C@@H]1C` [RIFAMPIN], the MIC97 in experiment [2] worked out at 0.015 mg/L (≈ 0.0182 µM). Further, the MIC95 in experiment [2] (setting [4]) turned out to be 0.25 mg/L (≈ 0.304 µM). In the case of `O=C1Nc2ccc(Cl)cc2C(=O)/C1=N/Nc1ccc(Cl)cc1`, the “growth inhibition (GI)” value in experiment [1] was 98%. In experiment [2] (setting [4]), this molecule yielded an MIC99 of less than 6.25 mg/L.

As to `O=C1Nc2ccc(Cl)cc2C(=O)/C1=N/Nc1ccccc1[N+](=O)[O-]`, the “growth inhibition (GI)” value in experiment [1] is listed as 64%. In addition, in experiment [2] (setting [4]), the MIC99 is less than 6.25 mg/L. In the same order, the values of `O=C1Oc2ccc(-c3ccccc3)cc2C(=O)/C1=N/Nc1ccccc1[N+](=O)[O-]` are 25% and less than 6.25 mg/L.

On to `O=C1Nc2c(ccc(Cl)c2Cl)C(=O)/C1=N/Nc1ccc([N+](=O)[O-])cc1`, for which, in experiment [1], the “growth inhibition (GI)” value was found to be 89%. In addition, in experiment [2] (setting [4]), the MIC99 is less than 6.25 mg/L.

For `Cc1cccc(N/N=C2\C(=O)Oc3ccc(-c4ccccc4)cc3C2=O)c1`, the “growth inhibition (GI)” value in experiment [1] worked out at 23%. This molecule also registered an MIC99 in experiment [2] (setting [4]) of less than 6.25 mg/L. In the same order, the values of `Cc1cccc(N/N=C2\C(=O)Nc3c(cccc3[N+](=O)[O-])C2=O)c1` are 95% and less than 6.25 mg/L. For `Cc1cccc(N/N=C2\C(=O)Nc3cc(Cl)ccc3C2=O)c1`, in that order: 70% and less than 6.25 mg/L.

As to `CN1C(=O)/C(=N\Nc2ccccc2[N+](=O)[O-])C(=O)c2ccccc21`, the “growth inhibition (GI)” value in experiment [1] is reported as 94%. In experiment [2] (setting [4]), this molecule showed an MIC99 of less than 6.25 mg/L. In the same order, the values of `O=C1Oc2ccc3ccccc3c2C(=O)/C1=N/Nc1ccc([N+](=O)[O-])cc1` are 94% and less than 6.25 mg/L. `O=C1Oc2ccc(-c3ccccc3)cc2C(=O)/C1=N/Nc1ccc(F)cc1`: the “growth inhibition (GI)” value in experiment [1] is on record as 18%. In experiment [2] (setting [4]), this molecule registered an MIC99 of less than 6.25 mg/L. For `Cc1cc(C)cc(N/N=C2\C(=O)Oc3ccc4ccccc4c3C2=O)c1`, in that order: 58% and less than 6.25 mg/L. For `O=C1Nc2c(cccc2[N+](=O)[O-])C(=O)/C1=N/Nc1cccc([N+](=O)[O-])c1`, in that order: 60% and less than 6.25 mg/L. For `O=C1Nc2cc([N+](=O)[O-])ccc2C(=O)/C1=N/Nc1ccc(Br)cc1`, in that order: 100% and less than 6.25 mg/L. In the case of `CC(=O)c1c(C)[nH]c(C(=O)N/N=C/c2ccc([N+](=O)[O-])cc2)c1C`, the “growth inhibition (GI)” value in experiment [1] came to 32%. Besides, the MIC99 in experiment [2] (setting [4]) is less than 6.25 mg/L. Turning to `Cc1cccc(N/N=C2\C(=O)Oc3ccc4ccccc4c3C2=O)c1C`, the “growth inhibition (GI)” value in experiment [1] stood at 64%. The MIC99 in experiment [2] (setting [4]) is less than 6.25 mg/L. In the same order, the values of `COc1ccc(N/N=C2\C(=O)Oc3ccc4ccccc4c3C2=O)cc1` are 55% and less than 6.25 mg/L.

Turning to `Cc1ccccc1N/N=C1\C(=O)Oc2ccc(-c3ccccc3)cc2C1=O`, the “growth inhibition (GI)” value in experiment [1] is on record as 17%. In addition, the MIC99 in experiment [2] (setting [4]) is less than 6.25 mg/L. As for `CC(=O)c1c(C)[nH]c(C(=O)N/N=C/c2ccc(C)cc2)c1C`, in experiment [1], the “growth inhibition (GI)” value stood at 92%. Besides, the MIC99 in experiment [2] (setting [4]) was less than 6.25 mg/L. In the same order, the values of `O=C1Oc2ccc(-c3ccccc3)cc2C(=O)/C1=N/Nc1c(Cl)cccc1Cl` are 23% and less than 6.25 mg/L. For `CC(=O)c1c(C)[nH]c(C(=O)N/N=C/c2cccc(Cl)c2)c1C`, the “growth inhibition (GI)” value in experiment [1] is 29%. The molecule also had an MIC99 in experiment [2] (setting [4]) of less than 6.25 mg/L.

Regarding `O=C1Oc2ccc3ccccc3c2C(=O)/C1=N/Nc1ccccc1`, in experiment [1], the “growth inhibition (GI)” value is given as 62%. The MIC99 in experiment [2] (setting [4]) was less than 6.25 mg/L. With `O=C1Nc2cc([N+](=O)[O-])ccc2C(=O)/C1=N/Nc1ccccc1-c1ccccc1`, in experiment [1], the “growth inhibition (GI)” value was found to be 100%. For the same molecule, the MIC99 in experiment [2] (setting [4]) is less than 6.25 mg/L.

The record behind these values is ChEMBL document CHEMBL1806474, “Diversity oriented design of various hydrazides and their in vitro evaluation against Mycobacterium tuberculosis H37Rv strains” (2011).
